Data as given in ChEMBL document CHEMBL5154854, “Identification of a Vitamin-D Receptor Antagonist, MeTC7, which Inhibits the Growth of Xenograft and Transgenic Tumors In Vivo” (J Med Chem, 2022).

Target: T1, Vitamin D3 receptor (Homo sapiens) (UniProt P11473)
T1 sequence (whole entry): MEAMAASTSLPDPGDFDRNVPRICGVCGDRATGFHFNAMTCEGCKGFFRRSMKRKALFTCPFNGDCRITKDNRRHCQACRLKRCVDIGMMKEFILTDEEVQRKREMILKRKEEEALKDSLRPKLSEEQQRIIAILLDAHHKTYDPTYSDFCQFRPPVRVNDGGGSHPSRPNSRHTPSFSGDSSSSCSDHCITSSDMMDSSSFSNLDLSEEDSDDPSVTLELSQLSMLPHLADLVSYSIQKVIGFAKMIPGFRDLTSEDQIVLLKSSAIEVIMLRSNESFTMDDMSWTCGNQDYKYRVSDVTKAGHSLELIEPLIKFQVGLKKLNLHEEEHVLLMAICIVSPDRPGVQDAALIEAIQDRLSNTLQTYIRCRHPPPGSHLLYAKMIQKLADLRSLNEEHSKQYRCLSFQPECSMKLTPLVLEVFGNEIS
Assay: Antagonist activity at VDR LBD (unknown origin) using Alexa Fluor 647-labeled SRC2-3 as substrate incubated for 2 hrs in presence of calcitriol by fluorescence polarization assay
In short: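 VDR-LBD (0.1 μM) with Alexa Fluor 647-labelled SRC2-3 (17.5 nM) and 10 nM 1,25(OH)2D3 in 25 mM PIPES, 50 mM NaCl, 0.01% NP-40, pH 6.75. Compounds were serially diluted 1:2 from 10 mM DMSO stocks and incubated 2 h. Polarization was read at 635/685 nm. Three independent experiments in quadruplicate; IC50 by variable-slope nonlinear regression.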

Activity: > 100 µM
SMILES: CC(C)CCC[C@@H](C)[C@H]1CC[C@@H]2[C@]1(C)CCC1[C@]23C=C[C@]2(C[C@@H](O)CC[C@]12C)n1c(=O)n(C)c(=O)n13 (stereo partly specified)
